In BindingDB's records for doi:10.1021/jm0303608 (University of Florida, 2004):

What was measured:
Melanocortin receptor 3 = Melanocortin receptor 3 (Mus musculus, UniProt P33033); assay: Effective concentration against mouse Melanocortin 3 receptor
Procedure, shortened: (§1)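 HEK-293 cells stably expressing the mouse receptor (calcium phosphate transfection, G418 1 mg/mL selection) were transfected with 4 μg CRE/β-galactosidase reporter. EC50 came from nonlinear least-squares fit; at least three independent experiments.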

Melanocortin receptor 4 = Melanocortin receptor 4 (Mus musculus, UniProt P56450); assay: Effective concentration against mouse melanocortin MC4 receptor; procedure, shortened: as §1
Melanocortin receptor 4, sequence (P56450 whole entry): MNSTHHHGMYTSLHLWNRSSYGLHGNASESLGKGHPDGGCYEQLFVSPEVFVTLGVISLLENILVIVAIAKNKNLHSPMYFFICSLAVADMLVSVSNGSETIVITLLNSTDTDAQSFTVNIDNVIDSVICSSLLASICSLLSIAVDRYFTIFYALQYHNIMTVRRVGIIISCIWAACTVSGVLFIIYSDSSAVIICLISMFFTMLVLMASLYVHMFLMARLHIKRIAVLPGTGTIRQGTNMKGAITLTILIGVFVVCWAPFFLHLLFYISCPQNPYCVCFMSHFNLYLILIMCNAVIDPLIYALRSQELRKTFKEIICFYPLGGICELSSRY

Melanocortin receptor 3, sequence (P33033 whole entry): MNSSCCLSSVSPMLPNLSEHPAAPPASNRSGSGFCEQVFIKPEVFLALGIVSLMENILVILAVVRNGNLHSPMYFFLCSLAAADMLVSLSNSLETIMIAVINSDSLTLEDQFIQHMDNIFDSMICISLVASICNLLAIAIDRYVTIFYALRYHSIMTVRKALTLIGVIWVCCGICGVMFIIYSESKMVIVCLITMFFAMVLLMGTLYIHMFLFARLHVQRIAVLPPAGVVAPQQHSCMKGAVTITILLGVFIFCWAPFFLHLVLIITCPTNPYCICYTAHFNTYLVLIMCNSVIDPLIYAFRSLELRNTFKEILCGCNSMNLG

| Structure (SMILES) | Kd (Melanocortin receptor 3) | Kd (Melanocortin receptor 4) |
| --- | --- | --- |
| C[C@@H]1NC(=O)[C@@H](CC(N)=O)NC(=O)[C@H](Cc2ccccc2)NC(=O)[C@@H](Cc2ccccc2)NC(=O)[C@H](CCCNC(=N)N)NC(=O)[C@@H](NC(=O)[C@@H](N)Cc2ccc(O)cc2)CC(=O)NC(C(=O)NN[C@H](Cc2ccc(O)cc2)C(=O)C(N)=O)NC(=O)C(=O)[C@@H](Cc2ccccc2)NC1=O (stereo partly drawn) [Tyr-c[Asp-Arg-Phe-Phe-Asn-Ala-Phe-Dpr]-Tyr-NH2] | 2 µM | – |
| C[C@@H]1NC(=O)[C@H](CC(N)=O)NC(=O)[C@H](Cc2ccccc2)NC(=O)[C@H](Cc2ccccc2)NC(=O)[C@H](CCCNC(=N)N)NC(=O)[C@@H](NC(=O)[C@@H](N)Cc2ccc(O)cc2)CC(=O)NC[C@@H](C(=O)N[C@@H](Cc2ccc(O)cc2)C(N)=O)NC(=O)[C@H](Cc2ccccc2)NC1=O [Tyr-c[Asp-Arg-Phe-Phe-Asn-Ala-Phe-Dpr]-Tyr-NH2] | – | 1.26 µM |
